Measurements from ChEMBL document CHEMBL4052828, “Discovery of 4-((7H-Pyrrolo[2,3-d]pyrimidin-4-yl)amino)-N-(4-((4-methylpiperazin-1-yl)methyl)phenyl)-1H-pyrazole-3-carboxamide (FN-1501), an FLT3- and CDK-Kinase Inhibitor with Potentially High Efficiency against Acute Myelocytic Leukemia” (J Med Chem, 2018).
The source made the active and inactive calls. The calls are words filed in the database; no cut-off is given here.

Experiments:
MV4-11 [1] = assay: Growth inhibition of human MV4-11 cells after 72 hrs by CellTiter-Glo assay; format: functional, cell-based; settings: MV4-11, 72 h
Outline: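 MV4-11 cells grown in IMDM with 10% FBS, 2% L-glutamine and 1% pen/strep at 37 °C, 5% CO2. Seeded at 10000 cells/well and exposed to compound at various concentrations for 72 h. Viability read by CellTiter-Glo luminescence.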

MV4-11 [2] = assay: Induction of apoptosis in human MV4-11 cells assessed as early apoptotic cells at 2 uM after 24 hrs by annexin V-FITC/propidium iodide staining-based flow cytometric method (reference value: 3.54%); format: functional
MV4-11 [3] = assay: Induction of apoptosis in human MV4-11 cells assessed as late apoptotic cells at 2 uM after 24 hrs by annexin V-FITC/propidium iodide staining-based flow cytometric method (reference value: 2.54%); format: functional
MV4-11 [4] = assay: Cell cycle arrest in human MV4-11 cells assessed as accumulation at G0/G1 phase at 0.2 uM after 24 hrs by propidium iodide/BrdU staining-based flow cytometric method; format: functional
Outline: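 Cells treated with compound for 24 h, then fixed. Double-stained with propidium iodide and BrdU for flow cytometric analysis of cell cycle distribution.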

[5] = biological target: Receptor-type tyrosine-protein kinase FLT3 (Homo sapiens) (UniProt P36888); settings: 1 uM
[6] = biological target: Receptor-type tyrosine-protein kinase FLT3 (Homo sapiens) (UniProt P36888); settings: 1 uM; remark: listed apart in the source
[7] = biological target: Receptor-type tyrosine-protein kinase FLT3 (Homo sapiens) (UniProt P36888); settings: 1 uM; remark: listed apart in the source
[8] = biological target: Receptor-type tyrosine-protein kinase FLT3 (Homo sapiens) (UniProt P36888); settings: 1 uM; remark: listed apart in the source
CDK2/Cyclin A1 = CDK2/Cyclin A1 (Homo sapiens, UniProt P24941); assay: Inhibition of human CDK2/Cyclin A1 using histone H1 as substrate preincubated for 20 mins followed by [gamma-33P]-ATP addition measure after 120 mins by filter binding method; format: protein-complex assay
Outline: (§1)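 Compound preincubated with kinase 20 min at room temperature. Filter-binding read-out, curve-fitted IC50; mean ± SD of three independent experiments.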

[9] = biological target: T1, Receptor-type tyrosine-protein kinase FLT3 (Homo sapiens, UniProt P36888); assay: Inhibition of human FLT3 using EAIYAAPFAKKK as substrate preincubated for 20 mins followed by [gamma-33P]-ATP addition measure after 120 mins by filter binding method; outline: as §1
T1 sequence (P36888 whole entry): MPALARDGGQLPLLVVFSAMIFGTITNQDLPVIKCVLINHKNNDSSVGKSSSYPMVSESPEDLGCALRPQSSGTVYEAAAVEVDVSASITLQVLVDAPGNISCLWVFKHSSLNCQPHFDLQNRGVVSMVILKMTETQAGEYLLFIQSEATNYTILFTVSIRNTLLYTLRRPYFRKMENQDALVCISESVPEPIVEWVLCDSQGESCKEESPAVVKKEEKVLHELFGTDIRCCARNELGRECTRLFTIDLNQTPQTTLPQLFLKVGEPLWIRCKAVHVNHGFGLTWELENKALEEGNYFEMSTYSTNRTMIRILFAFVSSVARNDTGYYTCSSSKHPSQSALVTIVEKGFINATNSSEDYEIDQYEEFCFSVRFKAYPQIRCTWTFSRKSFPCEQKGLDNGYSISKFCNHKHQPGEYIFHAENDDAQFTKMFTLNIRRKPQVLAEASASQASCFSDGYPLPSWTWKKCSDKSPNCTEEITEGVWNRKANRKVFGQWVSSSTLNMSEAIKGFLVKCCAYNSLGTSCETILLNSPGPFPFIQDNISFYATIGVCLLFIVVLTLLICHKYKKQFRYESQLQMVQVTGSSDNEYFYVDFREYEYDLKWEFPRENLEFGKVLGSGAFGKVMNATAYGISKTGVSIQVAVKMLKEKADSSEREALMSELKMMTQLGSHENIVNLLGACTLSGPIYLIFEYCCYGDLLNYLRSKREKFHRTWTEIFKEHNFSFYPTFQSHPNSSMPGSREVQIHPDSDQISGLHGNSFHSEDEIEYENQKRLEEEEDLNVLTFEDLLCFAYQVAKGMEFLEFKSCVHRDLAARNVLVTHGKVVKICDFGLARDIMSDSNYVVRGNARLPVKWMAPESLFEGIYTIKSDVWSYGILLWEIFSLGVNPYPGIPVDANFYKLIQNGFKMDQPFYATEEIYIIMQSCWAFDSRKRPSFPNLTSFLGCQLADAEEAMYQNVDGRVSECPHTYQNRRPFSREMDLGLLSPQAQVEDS

[10] = biological target: Cyclin-dependent kinase 4/cyclin D1 (Homo sapiens, UniProt P11802); assay: Inhibition of human CDK4/Cyclin D1 using RB protein as substrate preincubated for 20 mins followed by [gamma-33P]-ATP addition measure after 120 mins by filter binding method; format: protein-complex assay
Chain of Cyclin-dependent kinase 4/cyclin D1 (P11802 whole entry): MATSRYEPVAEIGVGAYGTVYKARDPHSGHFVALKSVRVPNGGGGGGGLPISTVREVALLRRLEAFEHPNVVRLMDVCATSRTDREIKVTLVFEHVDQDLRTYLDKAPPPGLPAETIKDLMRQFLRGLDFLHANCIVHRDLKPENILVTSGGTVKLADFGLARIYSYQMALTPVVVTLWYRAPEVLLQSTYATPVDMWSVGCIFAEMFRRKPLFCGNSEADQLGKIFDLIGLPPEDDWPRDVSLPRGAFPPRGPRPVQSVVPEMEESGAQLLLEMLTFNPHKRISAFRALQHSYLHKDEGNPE
Chain of Cyclin-dependent kinase 4/cyclin D1 (P24385 whole entry, further chain): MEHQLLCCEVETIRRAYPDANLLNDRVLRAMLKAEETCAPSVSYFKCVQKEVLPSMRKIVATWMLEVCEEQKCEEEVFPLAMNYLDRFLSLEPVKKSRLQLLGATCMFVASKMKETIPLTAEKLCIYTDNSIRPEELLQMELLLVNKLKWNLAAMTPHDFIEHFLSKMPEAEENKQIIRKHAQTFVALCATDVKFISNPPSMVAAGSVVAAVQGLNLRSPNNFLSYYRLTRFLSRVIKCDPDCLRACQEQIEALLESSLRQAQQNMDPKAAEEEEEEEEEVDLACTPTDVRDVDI
Outline: (§2)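 Compound preincubated with kinase 20 min at room temperature. Reaction started with 10 μM [γ-33P]ATP and run 120 min at 25°C. Filter-binding read-out, curve-fitted IC50; mean ± SD of three independent experiments.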

CDK6/cyclin D1 = CDK6/cyclin D1 (Homo sapiens, UniProt Q00534); assay: Inhibition of human CDK6/Cyclin D1 using RB protein as substrate preincubated for 20 mins followed by [gamma-33P]-ATP addition measure after 120 mins by filter binding method; format: protein-complex assay; outline: as §2
Chain of CDK6/cyclin D1 (P24385 whole entry): as the sequence (P24385 whole entry, further chain) above
Chain of CDK6/cyclin D1 (Q00534 whole entry): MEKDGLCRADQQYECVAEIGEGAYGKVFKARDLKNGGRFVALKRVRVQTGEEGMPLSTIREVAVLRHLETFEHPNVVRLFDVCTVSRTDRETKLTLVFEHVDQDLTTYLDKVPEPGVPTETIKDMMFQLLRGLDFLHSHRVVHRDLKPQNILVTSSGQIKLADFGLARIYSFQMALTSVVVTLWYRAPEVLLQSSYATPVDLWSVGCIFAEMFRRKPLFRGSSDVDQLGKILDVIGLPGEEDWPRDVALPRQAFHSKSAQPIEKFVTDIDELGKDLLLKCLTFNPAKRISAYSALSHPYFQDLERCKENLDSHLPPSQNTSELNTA

[11] = biological target: ALK tyrosine kinase receptor (Homo sapiens, UniProt Q9UM73); assay: Inhibition of human ALK using poly[Glu:Tyr] (4:1) as substrate preincubated for 20 mins followed by [gamma-33P]-ATP addition measure after 120 mins by filter binding method
Chain of ALK tyrosine kinase receptor (Q9UM73 whole entry): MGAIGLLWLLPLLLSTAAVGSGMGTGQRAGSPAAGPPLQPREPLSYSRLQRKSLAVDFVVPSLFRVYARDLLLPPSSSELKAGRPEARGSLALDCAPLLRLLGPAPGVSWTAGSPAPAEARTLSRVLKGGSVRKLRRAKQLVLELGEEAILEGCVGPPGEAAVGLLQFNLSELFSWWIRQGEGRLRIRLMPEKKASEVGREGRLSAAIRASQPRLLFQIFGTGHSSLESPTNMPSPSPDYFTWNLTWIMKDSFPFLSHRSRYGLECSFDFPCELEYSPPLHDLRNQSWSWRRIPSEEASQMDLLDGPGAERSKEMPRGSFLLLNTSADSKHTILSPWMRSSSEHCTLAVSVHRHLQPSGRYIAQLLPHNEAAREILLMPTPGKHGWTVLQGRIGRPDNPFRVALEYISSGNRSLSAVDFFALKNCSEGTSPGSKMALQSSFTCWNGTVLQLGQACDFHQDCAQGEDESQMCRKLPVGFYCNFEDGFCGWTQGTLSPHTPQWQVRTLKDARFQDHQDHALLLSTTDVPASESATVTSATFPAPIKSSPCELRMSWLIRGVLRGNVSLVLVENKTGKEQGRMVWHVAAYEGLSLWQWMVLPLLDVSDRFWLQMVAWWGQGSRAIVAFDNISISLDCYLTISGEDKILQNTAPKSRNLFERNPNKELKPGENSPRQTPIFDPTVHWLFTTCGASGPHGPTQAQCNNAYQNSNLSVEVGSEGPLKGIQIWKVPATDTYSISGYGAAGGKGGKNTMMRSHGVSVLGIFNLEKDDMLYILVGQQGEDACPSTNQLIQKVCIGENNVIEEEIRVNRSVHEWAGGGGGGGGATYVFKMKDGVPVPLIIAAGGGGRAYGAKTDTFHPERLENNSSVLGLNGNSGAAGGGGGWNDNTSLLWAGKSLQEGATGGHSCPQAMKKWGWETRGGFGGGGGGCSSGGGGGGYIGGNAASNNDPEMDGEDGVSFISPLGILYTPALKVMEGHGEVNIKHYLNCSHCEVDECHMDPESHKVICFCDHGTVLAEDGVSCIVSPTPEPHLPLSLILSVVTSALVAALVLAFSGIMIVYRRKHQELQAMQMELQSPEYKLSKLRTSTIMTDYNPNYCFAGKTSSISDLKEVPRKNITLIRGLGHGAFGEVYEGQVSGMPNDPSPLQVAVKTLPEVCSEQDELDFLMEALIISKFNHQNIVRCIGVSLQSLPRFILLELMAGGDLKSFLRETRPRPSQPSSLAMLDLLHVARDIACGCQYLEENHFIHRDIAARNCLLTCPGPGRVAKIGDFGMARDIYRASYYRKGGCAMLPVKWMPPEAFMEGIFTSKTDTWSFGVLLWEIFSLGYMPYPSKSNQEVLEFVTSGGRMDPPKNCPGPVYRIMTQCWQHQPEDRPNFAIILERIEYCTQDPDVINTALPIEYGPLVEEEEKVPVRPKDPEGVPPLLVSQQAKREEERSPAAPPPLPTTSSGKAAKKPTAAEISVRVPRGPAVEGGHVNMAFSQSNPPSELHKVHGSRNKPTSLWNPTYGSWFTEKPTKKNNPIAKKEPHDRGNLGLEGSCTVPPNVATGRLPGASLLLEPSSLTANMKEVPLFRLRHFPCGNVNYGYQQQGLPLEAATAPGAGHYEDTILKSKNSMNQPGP
Outline: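 Compound in DMSO was added to the kinase mixture for 20 min at room temperature. The reaction was started with 10 μM [γ-33P]ATP and run 120 min at 25 °C.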

RS4-11 = assay: Growth inhibition of human RS4:11 cells after 72 hrs by CellTiter-Glo assay; format: functional; settings: RS4-11, 72 h
MCF7 = assay: Growth inhibition of human MCF7 cells after 72 hrs by CellTiter-Glo assay; format: functional; settings: MCF7, 72 h
HCT-116 = assay: Growth inhibition of human HCT116 cells after 72 hrs by CellTiter-Glo assay; format: functional; settings: HCT-116, 72 h
NCI-H82 = assay: Growth inhibition of human NCI-H82 cells after 72 hrs by CellTiter-Glo assay; format: functional; settings: NCI-H82, 72 h
MGC-803 = assay: Growth inhibition of human MGC803 cells after 72 hrs by CellTiter-Glo assay; format: functional; settings: MGC-803, 72 h
MV4-11 [12] = assay: Antitumor activity against human MV4-11 cells xenografted in nu/nu mouse assessed as tumor growth inhibition at 50 mg/kg, iv qd measured on day 21 relative to vehicle-treated control; format: functional; settings: MV4-11, iv, 504 h, read-out: TGI
Outline: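 Female nu/nu mice bearing MV4-11 xenografts; dosing began once tumors reached 200 mm3. Given iv once daily for 21 days, with a vehicle-only group. Body weight and tumor size tracked relative to initial values, set as 100%. Tumors weighed at the end of the 22-day treatment period.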

IC50 (MV4-11 [1]) [nM] | inhibition [5] | inhibition [6] | inhibition [7] | inhibition [8] | IC50 (CDK2/Cyclin A1) [nM] | IC50 [9] [nM] | IC50 [10] [nM] | IC50 (CDK6/cyclin D1) [nM] | IC50 [11] [nM] | GI50 (RS4-11) [nM] | GI50 (MCF7) [nM] | GI50 (HCT-116) [nM] | GI50 (NCI-H82) [nM] | GI50 (MGC-803) [nM] | Structure (SMILES) | Activity (MV4-11 [2]) [%] | Activity (MV4-11 [3]) [%] | Activity (MV4-11 [4]) | inhibition in vivo at 50 mg/kg (MV4-11 [12]) [%]
4 | Active | Active | Active | Active | – | – | – | – | – | – | – | – | – | – | CNC(=O)c1cc(Oc2ccc(NC(=O)Nc3ccc(Cl)c(C(F)(F)F)c3)cc2)ccn1 [SORAFENIB] | 51.35 | 23.97 | Active | –
19 | – | – | – | – | 5.85 to 9.47 | 0.438 to 0.6 | 3.33 to 5.57 | 4.24 to 4.5 | 94.1 | 130 | 620 | 370 | 170 | 160 | CN1CCN(Cc2ccc(NC(=O)c3n[nH]cc3Nc3ncnc4sccc34)cc2)CC1 | – | – | – | –
– | – | – | – | – | – | – | – | – | – | – | – | – | – | – | Nc1ccn([C@@H]2O[C@H](CO)[C@@H](O)[C@@H]2O)c(=O)n1 [CYTARABINE] | – | – | – | 61.9
